Data: ChEMBL document CHEMBL2321834 (J Med Chem, 2013)

Key:
[1] = target: T1, 11-beta-hydroxysteroid dehydrogenase type 2 (Homo sapiens) (UniProt P80365); assay: Inhibition of human recombinant 11beta-HSD2 expressed in HEK293 cell using [1,2,6,7-3H]cortisol as substrate at 2 uM after 10 mins by scintillation counting analysis; format: cell-based
T1 sequence (whole entry): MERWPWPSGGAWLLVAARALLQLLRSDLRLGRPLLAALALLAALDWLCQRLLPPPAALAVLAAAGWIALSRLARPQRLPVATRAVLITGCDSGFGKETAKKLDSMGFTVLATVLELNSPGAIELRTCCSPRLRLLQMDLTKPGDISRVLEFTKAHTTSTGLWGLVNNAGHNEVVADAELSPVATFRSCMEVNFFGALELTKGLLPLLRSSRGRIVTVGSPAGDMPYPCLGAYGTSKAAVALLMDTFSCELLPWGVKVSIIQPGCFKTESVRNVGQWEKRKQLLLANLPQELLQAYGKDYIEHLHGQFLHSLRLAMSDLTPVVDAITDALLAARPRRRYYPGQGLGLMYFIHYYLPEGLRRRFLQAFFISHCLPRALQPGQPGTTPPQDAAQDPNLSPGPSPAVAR
In short: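 Recombinant human 11β-HSD1 or 11β-HSD2 stably transfected in HEK-293 cells, following a previously described procedure.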

[2] = target: 11-beta-hydroxysteroid dehydrogenase 1 (Homo sapiens, UniProt P28845); assay: Inhibition of human recombinant 11beta-HSD1 expressed in HEK293 cell using [1,2-3H]Cortisone as substrate after 10 mins by scintillation counting analysis; format: cell-based
[3] = species: Homo sapiens; assay: Selectivity ratio of IC50 for 17beta-HSD1 in human placental microsomal fraction to IC50 for 17beta-HSD2 in human placental microsomal fraction; format: microsomes; details: Microsome
[4] = target: T2, 17-beta-hydroxysteroid dehydrogenase type 1 (Homo sapiens) (UniProt P14061); details: at 1 µM;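 note: enzyme source was human placental cytosol with tritiated estrone as substrate, 10 min reaction, conversion quantified by HPLC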
T2 sequence (whole entry): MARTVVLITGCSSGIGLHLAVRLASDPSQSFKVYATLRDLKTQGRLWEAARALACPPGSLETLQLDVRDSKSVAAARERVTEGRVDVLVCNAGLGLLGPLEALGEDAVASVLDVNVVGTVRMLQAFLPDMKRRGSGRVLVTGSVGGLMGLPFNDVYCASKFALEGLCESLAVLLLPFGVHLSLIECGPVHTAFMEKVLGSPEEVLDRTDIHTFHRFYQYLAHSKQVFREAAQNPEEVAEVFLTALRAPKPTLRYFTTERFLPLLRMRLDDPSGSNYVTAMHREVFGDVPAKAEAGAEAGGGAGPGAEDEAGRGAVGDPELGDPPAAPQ

[5] = target: T3, 17-beta-hydroxysteroid dehydrogenase type 2 (Homo sapiens, UniProt P37059); assay: Inhibition of 17beta-HSD2 in human MDA-MB-231 cells using [3H]E2 as substrate after 6 hrs by HPLC analysis; format: cell-based
T3 sequence (P37059 whole entry): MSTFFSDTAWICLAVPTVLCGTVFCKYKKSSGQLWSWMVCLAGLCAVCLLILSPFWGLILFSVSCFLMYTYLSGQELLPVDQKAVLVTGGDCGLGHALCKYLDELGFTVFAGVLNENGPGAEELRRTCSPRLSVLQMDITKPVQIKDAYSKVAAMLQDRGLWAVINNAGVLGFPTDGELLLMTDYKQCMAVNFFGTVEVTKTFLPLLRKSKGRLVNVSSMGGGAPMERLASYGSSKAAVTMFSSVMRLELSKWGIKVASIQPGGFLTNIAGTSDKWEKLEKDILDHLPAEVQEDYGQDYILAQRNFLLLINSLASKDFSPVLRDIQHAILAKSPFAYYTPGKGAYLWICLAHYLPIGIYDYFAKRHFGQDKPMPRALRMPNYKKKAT

[6] = target: Estrogen receptor beta (Homo sapiens) (UniProt Q92731); assay: Displacement of [3H]E2 from human recombinant ERbeta after 1 hr by scintillation counting analysis relative to E2
In short: (§1)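 Competitive binding assay against ERα and ERβ, with E2 as internal reference.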

[7] = target: T4, Estrogen receptor (Homo sapiens) (UniProt P03372); assay: Displacement of [3H]E2 from human recombinant ERalpha after 1 hr by scintillation counting analysis relative to E2; in short: as §1
T4 sequence (whole entry): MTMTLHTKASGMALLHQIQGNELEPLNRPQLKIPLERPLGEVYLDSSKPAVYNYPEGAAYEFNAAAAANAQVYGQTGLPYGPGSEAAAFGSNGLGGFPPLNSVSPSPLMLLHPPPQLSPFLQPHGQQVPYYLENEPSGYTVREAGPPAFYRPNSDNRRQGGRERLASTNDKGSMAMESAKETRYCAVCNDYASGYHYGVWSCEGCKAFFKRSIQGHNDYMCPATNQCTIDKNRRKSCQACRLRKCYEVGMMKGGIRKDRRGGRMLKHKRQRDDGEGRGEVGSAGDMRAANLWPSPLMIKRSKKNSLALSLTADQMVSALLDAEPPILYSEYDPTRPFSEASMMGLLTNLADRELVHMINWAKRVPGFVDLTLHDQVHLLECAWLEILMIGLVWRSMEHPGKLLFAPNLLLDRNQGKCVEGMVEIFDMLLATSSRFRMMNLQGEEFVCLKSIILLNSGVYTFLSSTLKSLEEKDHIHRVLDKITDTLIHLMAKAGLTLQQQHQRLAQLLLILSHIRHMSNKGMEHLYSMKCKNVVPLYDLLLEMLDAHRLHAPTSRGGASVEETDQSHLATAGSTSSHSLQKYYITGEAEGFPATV

Chain of 11-beta-hydroxysteroid dehydrogenase 1 (P28845 whole entry): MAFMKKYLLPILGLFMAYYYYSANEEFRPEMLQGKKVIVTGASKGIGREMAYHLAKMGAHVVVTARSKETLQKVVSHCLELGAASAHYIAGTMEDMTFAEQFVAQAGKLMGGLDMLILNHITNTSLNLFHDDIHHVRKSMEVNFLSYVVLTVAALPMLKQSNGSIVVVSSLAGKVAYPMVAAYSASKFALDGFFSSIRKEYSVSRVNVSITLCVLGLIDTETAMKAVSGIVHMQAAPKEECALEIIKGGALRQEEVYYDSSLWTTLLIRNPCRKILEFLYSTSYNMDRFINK
Chain of Estrogen receptor beta (Homo sapiens) (Q92731 whole entry): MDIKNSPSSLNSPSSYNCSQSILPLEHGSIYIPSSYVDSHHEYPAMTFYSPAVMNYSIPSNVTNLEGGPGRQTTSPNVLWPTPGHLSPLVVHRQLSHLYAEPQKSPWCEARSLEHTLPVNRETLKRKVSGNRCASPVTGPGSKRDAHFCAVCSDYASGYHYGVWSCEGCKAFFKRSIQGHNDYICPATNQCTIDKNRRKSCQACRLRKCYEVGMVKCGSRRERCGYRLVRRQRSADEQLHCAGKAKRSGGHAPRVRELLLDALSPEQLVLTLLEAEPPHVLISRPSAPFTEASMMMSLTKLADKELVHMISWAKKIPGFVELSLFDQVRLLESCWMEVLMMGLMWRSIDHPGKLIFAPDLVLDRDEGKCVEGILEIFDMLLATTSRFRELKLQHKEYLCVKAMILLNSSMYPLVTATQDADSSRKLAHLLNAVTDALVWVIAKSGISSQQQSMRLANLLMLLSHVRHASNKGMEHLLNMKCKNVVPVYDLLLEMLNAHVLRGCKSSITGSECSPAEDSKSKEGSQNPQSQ

Compound	inhibition [1] [%]	IC50 [2] [nM]	Ratio IC50 [3]	inhibition [4] [%]	IC50 [5] [nM]	RBA [6] [%]	RBA [7] [%]
COc1cccc(-c2ccc(C(=O)N(C)Cc3cccc(O)c3)s2)c1F	10	1000	73	< 10	–	–	–
COc1cccc(N(C)C(=O)c2ccc(-c3cccc(OC)c3F)s2)c1	8	–	–	17	105	< 0.1	< 0.1
